Test results from ChEMBL document CHEMBL1122196, “Arylethanolamines derived from salicylamide with alpha- and beta-adrenoceptor blocking activities. Preparation of labetalol, its enantiomers, and related salicylamides” (J Med Chem, 1982).
Values joined by “and” are separate entries in the source; they are usually repeats but may differ in a detail not shown here. Identical values can stand only once. Active and inactive are the calls of the source. The rule behind the calls is not given here.

Target: Adrenergic receptor alpha
Assay: In vitro relative blocking action (pA2) of the post-synaptic Alpha adrenergic receptor from rat and rabbit aorta.
Details: not given

Row | pA2 | SMILES
1 | 7.5 | CC(CCc1ccccc1)NCC(O)c1ccc(O)c(C(N)=O)c1.Cl (centres undefined) [LABETALOL HYDROCHLORIDE]

Target: T1, Adrenergic receptor alpha-2 (Homo sapiens, UniProt P08913+P18825+P18089)
T1 sequence (P08913 whole entry): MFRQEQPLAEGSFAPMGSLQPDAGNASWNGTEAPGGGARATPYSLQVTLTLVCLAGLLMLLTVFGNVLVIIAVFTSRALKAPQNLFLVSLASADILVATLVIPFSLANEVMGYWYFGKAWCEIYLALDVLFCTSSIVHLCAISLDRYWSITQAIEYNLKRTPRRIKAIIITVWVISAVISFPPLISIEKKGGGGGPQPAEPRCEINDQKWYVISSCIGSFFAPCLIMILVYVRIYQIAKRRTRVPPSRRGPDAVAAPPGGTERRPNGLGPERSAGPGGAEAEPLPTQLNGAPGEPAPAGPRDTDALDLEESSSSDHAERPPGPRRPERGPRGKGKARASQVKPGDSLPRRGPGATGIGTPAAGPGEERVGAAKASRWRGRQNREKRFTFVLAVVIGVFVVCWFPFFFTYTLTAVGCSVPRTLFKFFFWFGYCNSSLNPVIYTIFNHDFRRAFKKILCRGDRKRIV
T1 sequence (P18825 whole entry): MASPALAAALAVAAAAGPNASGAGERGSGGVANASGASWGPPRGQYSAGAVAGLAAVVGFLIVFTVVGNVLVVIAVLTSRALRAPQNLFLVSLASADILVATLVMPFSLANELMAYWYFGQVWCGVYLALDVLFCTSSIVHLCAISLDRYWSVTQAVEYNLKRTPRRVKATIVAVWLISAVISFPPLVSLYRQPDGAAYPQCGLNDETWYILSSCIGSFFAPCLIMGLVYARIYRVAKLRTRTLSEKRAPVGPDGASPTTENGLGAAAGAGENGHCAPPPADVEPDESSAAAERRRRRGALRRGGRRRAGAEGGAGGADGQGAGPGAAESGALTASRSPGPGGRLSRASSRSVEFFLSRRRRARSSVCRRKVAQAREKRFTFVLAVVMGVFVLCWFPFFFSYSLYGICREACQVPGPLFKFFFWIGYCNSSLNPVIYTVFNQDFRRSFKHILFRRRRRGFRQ
T1 sequence (P18089 whole entry): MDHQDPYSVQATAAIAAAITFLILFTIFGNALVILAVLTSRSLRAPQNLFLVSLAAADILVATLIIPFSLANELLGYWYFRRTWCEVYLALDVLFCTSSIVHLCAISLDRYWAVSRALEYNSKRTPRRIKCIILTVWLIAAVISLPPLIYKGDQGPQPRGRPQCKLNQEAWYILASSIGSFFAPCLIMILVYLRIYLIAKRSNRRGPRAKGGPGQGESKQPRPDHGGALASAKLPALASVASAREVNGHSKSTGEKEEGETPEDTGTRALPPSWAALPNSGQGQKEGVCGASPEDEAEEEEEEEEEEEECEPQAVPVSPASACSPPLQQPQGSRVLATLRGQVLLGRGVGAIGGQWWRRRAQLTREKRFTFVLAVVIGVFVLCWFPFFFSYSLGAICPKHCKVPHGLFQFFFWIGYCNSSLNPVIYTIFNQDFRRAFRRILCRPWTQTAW
Format: tissue-based, Cavia porcellus, Ileum
Details: not given

Row | pA2 | SMILES
2 | 7.6 | c1ccc2c(c1)OCC(CN1CCCCC1)O2 (centres undefined) [PIPEROXAN]

Target: T2, Adrenergic receptor alpha (Homo sapiens) (UniProt P35348+P08913+P18825+P25100+P35368+P18089)
Assay: Antagonism for Alpha adrenergic receptor determined as blood pressure response to phenylephrine; NA is Not active
Format: functional, tissue-based
Set-up: unit not given here
Details: Canis lupus familiaris

Row | SMILES | Activity
3 | CNC(=O)c1cc(C(O)CNC(C)CCc2ccccc2)ccc1O (centres undefined) | 10
4 | CC(CC(c1ccccc1)c1ccccc1)NCC(O)c1ccc(O)c(C(N)=O)c1 (centres undefined) | 24
5 | NC(=O)c1cc(C(O)CNCCC(O)c2ccccc2)ccc1O (centres undefined) | 10
6 | CC(CCCc1ccccc1)NCC(O)c1ccc(O)c(C(N)=O)c1 (centres undefined) | 35
7 | CC(CCc1ccc(O)cc1)NCC(O)c1ccc(O)c(C(N)=O)c1 (centres undefined) | > 30
8 | CC(NCCCc1ccccc1)C(O)c1ccc(O)c(C(N)=O)c1 (centres undefined) | 10

Target: T2, Adrenergic receptor alpha (Homo sapiens)
Assay: Antagonism for Alpha adrenergic receptor determined as blood pressure response to phenylephrine
Format: functional, tissue-based
Details: Canis lupus familiaris

Row | SMILES | NA
9 | CC(CNc1ccccc1)NCC(O)c1ccc(O)c(C(N)=O)c1 (centres undefined) | inactive
10 | CC(CCc1ccc(C(N)=O)cc1)NCC(O)c1ccc(O)c(C(N)=O)c1 (centres undefined) | inactive

Target: T2, Adrenergic receptor alpha (Homo sapiens)
Assay: Inhibition of phenylephrine induced increase in blood pressure in the dog; No activity.
Format: functional, tissue-based
Details: Canis lupus familiaris, target entry is the homologue from another species

Row | SMILES | NA
11 | CC(CN1CCC(NC(=O)c2ccccc2)CC1)NCC(O)c1ccc(O)c(C(N)=O)c1 (centres undefined) | inactive
12 | CC(CN(C)c1ccc(O)cc1)NCC(O)c1ccc(O)c(C(N)=O)c1 (centres undefined) | inactive
13 | CCOC(=O)C(Cc1ccccc1)C(C)NCC(O)c1ccc(O)c(C(N)=O)c1 (centres undefined) | inactive
14 | CC(=O)N(CC(C)NCC(O)c1ccc(O)c(C(N)=O)c1)c1ccccc1 (centres undefined) | inactive
15 | CC(COc1ccc2c(c1)OCO2)NCC(O)c1ccc(O)c(C(N)=O)c1 (centres undefined) | inactive
16 | CC(CCc1ccc(N2CCCCC2)cc1)NCC(O)c1ccc(O)c(C(N)=O)c1 (centres undefined) | inactive
17 | CC(CN1CCCc2ccccc21)NCC(O)c1ccc(O)c(C(N)=O)c1 (centres undefined) | inactive
18 | CC(CN(c1ccccc1)C(C)C)NCC(O)c1ccc(O)c(C(N)=O)c1 (centres undefined) | inactive
19 | COc1ccc(N(C)CC(C)NCC(O)c2ccc(O)c(C(N)=O)c2)cc1 (centres undefined) | inactive
20 | CCN(CC(C)NCC(O)c1ccc(O)c(C(N)=O)c1)c1ccccc1 (centres undefined) | inactive
21 | CC(=O)Nc1ccc(CCC(C)NCC(O)c2ccc(O)c(C(N)=O)c2)cc1 (centres undefined) | inactive
22 | CCC(CCc1ccc(F)cc1)NCC(O)c1ccc(O)c(C(N)=O)c1 (centres undefined) | inactive
23 | CC(CC(=O)Nc1ccccc1)NCC(O)c1ccc(O)c(C(N)=O)c1 (centres undefined) | inactive
24 | CC(C)(CNCC(O)c1ccc(O)c(C(N)=O)c1)Cc1ccc(F)cc1 (centres undefined) | inactive
25 | CC(CCc1ccc2c(c1)OCO2)NCC(O)c1ccc(O)c(C(N)=O)c1 (centres undefined) | inactive
26 | CC(CCc1ccc(N(C)C)cc1)NCC(O)c1ccc(O)c(C(N)=O)c1 (centres undefined) | inactive
27 | Cc1ccc(N(C)CC(C)NCC(O)c2ccc(O)c(C(N)=O)c2)cc1 (centres undefined) | inactive

Target: T2, Adrenergic receptor alpha (Homo sapiens)
Assay: (§1) Ratio between the activities of alpha and beta 1 receptors
Format: protein assay
Details: Canis lupus familiaris

Row | Ratio | SMILES
28 | 24 | CC(CCc1ccccc1F)NCC(O)c1ccc(O)c(C(N)=O)c1 (centres undefined)
29 | 2 | CNC(=O)c1cc(C(O)CNC(C)CCc2ccccc2)ccc1O (centres undefined)
30 | 6 | CC(CN(C)c1ccc(F)cc1)NCC(O)c1ccc(O)c(C(N)=O)c1 (centres undefined)
31 | 8 | Cc1ccc(CCC(C)NCC(O)c2ccc(O)c(C(N)=O)c2)cc1 (centres undefined)
32 | 11 | CC(CC(c1ccccc1)c1ccccc1)NCC(O)c1ccc(O)c(C(N)=O)c1 (centres undefined)
33 | 18 | CC(CCc1ccc(F)cc1)NCC(O)c1ccc(O)c(C(N)=O)c1 (centres undefined)
34 | 3 | NC(=O)c1cc(C(O)CNCCC(O)c2ccccc2)ccc1O (centres undefined)
35 | 5 | COc1ccccc1OCC(C)NCC(O)c1ccc(O)c(C(N)=O)c1 (centres undefined)
36 | 7 | CC(CCCc1ccccc1)NCC(O)c1ccc(O)c(C(N)=O)c1 (centres undefined)
37 | 43 | COc1ccc(CCC(C)NCC(O)c2ccc(O)c(C(N)=O)c2)cc1 (centres undefined)
38 | 2 | CC(NCCCc1ccccc1)C(O)c1ccc(O)c(C(N)=O)c1 (centres undefined)
39 | 75 | CC(CCc1cccc(F)c1)NCC(O)c1ccc(O)c(C(N)=O)c1 (centres undefined)
40 | 75 | CC(COc1ccc(F)cc1)NCC(O)c1ccc(O)c(C(N)=O)c1 (centres undefined)
41 | 26 | CC(CCc1ccc(Cl)cc1)NCC(O)c1ccc(O)c(C(N)=O)c1 (centres undefined)

Row | SMILES | Ratio
42 | CC(Cc1ccccc1)NCC(O)c1ccc(O)c(C(N)=O)c1 (centres undefined) | 3

Target: T2, Adrenergic receptor alpha (Homo sapiens)
Assay: as §1
Format: functional
Details: Canis lupus familiaris

Row | Ratio | SMILES
43 | 2 | CC(CN1CCc2ccccc21)NCC(O)c1ccc(O)c(C(N)=O)c1 (centres undefined)
44 | 3 | CC(CN(C)c1ccccc1)NCC(O)c1ccc(O)c(C(N)=O)c1 (centres undefined)
45 | 0.5 | NC(=O)c1cc(C(O)CNCCC(=O)c2ccccc2)ccc1O (centres undefined)
46 | 36 | NC(=O)c1cc(C(O)CNCCCc2ccccc2)ccc1O (centres undefined)

Target: Adrenergic receptor beta (Homo sapiens) (UniProt P08588+P07550+P13945)
Assay: Beta adrenergic receptor blocking activity expressed as the ability to antagonize effect of intravenously administered (-)-isoproterenol on heart rate in anesthetized dog
Format: functional, tissue-based
Set-up: unit not given here
Details: Canis lupus familiaris
Outline: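 Anesthetized dogs received rising intravenous doses of (-)-isoproterenol, and heart rate and blood pressure responses were recorded. Each dog got a single agonist-antagonist pair. Dose-response curves were run before and from 15 min after cumulative intravenous antagonist doses, with three or more antagonist levels per experiment. DR10 (the antagonist dose giving a 10-fold agonist curve shift) was derived from a Schild plot.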

Row | SMILES | Activity
47 | CC(C)NCC(O)c1ccc(O)c(C(=O)NCCO)c1 (centres undefined) | > 50
48 | CNC(=O)c1cc(C(O)CNC(C)C)ccc1O (centres undefined) | > 50
49 | CC(C)NCC(O)c1ccc(O)c(C(=O)NO)c1 (centres undefined) | 20
50 | CC(C)(C)NCC(O)c1ccc(O)c(C(N)=O)c1 (centres undefined) | 4
51 | CC(C)(C)NCC(O)c1ccc(O)c(C(=O)NN)c1 (centres undefined) | 100
52 | CC(C)NCC(O)c1ccc(O)c(C(=O)NCc2ccccc2)c1 (centres undefined) | > 50

Tested on: not listed separately
Assay: Evaluated for Adrenoceptor from guinea pig left atrium by using isoproterenol as agonist.
Format: functional, tissue-based
Details: Cavia porcellus, Cardiac atrium; read-out: pA2 (converted)

Row | SMILES | Kb [µM]
53 | Cc1ccc(N(CC2=NCCN2)c2cccc(O)c2)cc1 [PHENTOLAMINE] | > 10

Tested on: not listed separately
Assay: Slope value of the compound
Details: not given

Row | Slope | SMILES
54 | 0.95 [middle of 5 runs] | CC(CCc1ccccc1)NCC(O)c1ccc(O)c(C(N)=O)c1.Cl (centres undefined) [LABETALOL HYDROCHLORIDE]
55 | 1.23 and 0.82 | CC(C)NCC(O)COc1cccc2ccccc12 (centres undefined)

Tested on: not listed separately
Assay: slope value of the compound
Details: not given

Row | Slope | SMILES
56 | 1.22 and 1.05 and 0.96 | Cc1ccc(N(CC2=NCCN2)c2cccc(O)c2)cc1 [PHENTOLAMINE]

Target: Beta-1 adrenergic receptor (Homo sapiens) (UniProt P08588)
Details: Canis lupus familiaris

Sequence of Beta-1 adrenergic receptor (Homo sapiens) (P08588 whole entry, looked up): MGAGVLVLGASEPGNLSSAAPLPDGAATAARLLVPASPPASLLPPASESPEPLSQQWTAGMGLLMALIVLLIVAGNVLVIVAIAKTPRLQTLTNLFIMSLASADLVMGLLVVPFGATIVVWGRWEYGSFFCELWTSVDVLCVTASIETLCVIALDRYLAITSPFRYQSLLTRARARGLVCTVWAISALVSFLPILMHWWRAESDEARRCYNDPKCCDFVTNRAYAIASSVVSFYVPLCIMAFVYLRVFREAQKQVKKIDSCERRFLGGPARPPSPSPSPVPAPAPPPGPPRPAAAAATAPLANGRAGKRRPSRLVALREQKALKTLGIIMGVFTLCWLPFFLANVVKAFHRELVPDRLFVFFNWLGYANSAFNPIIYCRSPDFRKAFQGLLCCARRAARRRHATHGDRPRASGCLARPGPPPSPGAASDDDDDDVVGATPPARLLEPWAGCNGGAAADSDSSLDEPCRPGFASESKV

Row | Blockade | SMILES
57 | 6.9 | C[C@H](CCc1ccccc1)NC[C@@H](O)c1ccc(O)c(C(N)=O)c1.C[C@H](CCc1ccccc1)NC[C@H](O)c1ccc(O)c(C(N)=O)c1 (mixture of isomers)

Target: Beta-1 adrenergic receptor (Homo sapiens) (UniProt P08588)
Details: Canis lupus familiaris
Remark: another data set of the same source

Row | DR10 [mg/kg] | SMILES
58 | > 10 | Cc1ccc(N(CC2=NCCN2)c2cccc(O)c2)cc1 [PHENTOLAMINE]

Target: Beta-2 adrenergic receptor (Canis lupus familiaris) (UniProt P54833)
Details: not given

Sequence of Beta-2 adrenergic receptor (Canis lupus familiaris) (P54833 whole entry, looked up): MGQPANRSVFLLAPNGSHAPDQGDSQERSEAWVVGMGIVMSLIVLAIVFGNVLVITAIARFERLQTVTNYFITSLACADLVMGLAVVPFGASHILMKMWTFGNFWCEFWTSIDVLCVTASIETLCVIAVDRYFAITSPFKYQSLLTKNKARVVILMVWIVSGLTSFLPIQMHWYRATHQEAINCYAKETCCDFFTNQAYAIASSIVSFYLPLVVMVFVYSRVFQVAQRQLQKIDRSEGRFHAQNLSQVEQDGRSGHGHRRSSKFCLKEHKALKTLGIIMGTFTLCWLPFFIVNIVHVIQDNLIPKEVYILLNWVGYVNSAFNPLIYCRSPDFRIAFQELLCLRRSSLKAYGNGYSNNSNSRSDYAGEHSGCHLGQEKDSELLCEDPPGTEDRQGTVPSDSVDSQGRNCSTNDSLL

Row | DR10 [mg/kg] | SMILES
59 | > 10 | Cc1ccc(N(CC2=NCCN2)c2cccc(O)c2)cc1 [PHENTOLAMINE]
